Data as given in ChEMBL document CHEMBL1122297, “Stereospecific synthesis of chiral metabolites of ifosfamide and their determination in the urine” (J Med Chem, 1983).

Assays:
[1] = Metabolite of ifosfamide determined in urine; NF-Not found; assay type: ADME, tissue-based; conditions: human
[2] = Active metabolite of ifosfamide determined in humans; A-Active; assay type: ADME; conditions: human
[3] = Portion of holoxan excreted in the form of the metabolite from 1700 mL of urine on day 5 was determined in embryonal rhabdomyosarcoma patients treated with ifosfamide; assay type: ADME, tissue-based; conditions: human, in vivo
How it was run: (§1)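 Patients received ifosfamide at 2 g per day for 10 days, and daily urine was collected. Urine from days 1 and 2 was dropped because it had been stored at room temperature. Solids were centrifuged off. Supernatant was examined by 31P NMR, and amounts were taken from the electronically integrated spectra.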

[4] = Portion of holoxan excreted in the form of the metabolite from 1200 mL of urine on day 3 was determined in embryonal rhabdomyosarcoma patients treated with ifosfamide; assay type: ADME; conditions: human, in vivo; how it was run: as §1
[5] = Quantity of the metabolite found in the urine of the embryonal rhabdomyosarcoma patients treated with ifosfamide from 1700 mL of urine tested on day 5; assay type: ADME; conditions: human; how it was run: as §1
[6] = Quantity of the metabolite found in the urine of the embryonal rhabdomyosarcoma patients treated with ifosfamide from 1600 mL of urine tested on day 10; assay type: ADME; conditions: human; how it was run: as §1
[7] = Quantity of the metabolite found in the urine of the embryonal rhabdomyosarcoma patients treated with ifosfamide from 1200 mL of urine tested on day 3; assay type: ADME, tissue-based; conditions: human; how it was run: as §1
[8] = Quantity of the metabolite found in the urine of the embryonal rhabdomyosarcoma patients treated with ifosfamide from 1500 mL of urine tested on day 9; assay type: ADME; conditions: human; how it was run: as §1
[9] = Portion of holoxan excreted in the form of the metabolite from 1300 mL of urine on day 6 was determined in embryonal rhabdomyosarcoma patients treated with ifosfamide; assay type: ADME; conditions: human, in vivo; how it was run: as §1
[10] = Quantity of the metabolite found in the urine of the embryonal rhabdomyosarcoma patients treated with ifosfamide from 2310 mL of urine tested on day 4; assay type: ADME; conditions: human; how it was run: as §1
[11] = Quantity of the metabolite found in the urine of the embryonal rhabdomyosarcoma patients treated with ifosfamide from 1300 mL of urine tested on day 6; assay type: ADME; conditions: human; how it was run: as §1
[12] = Portion of holoxan excreted in the form of the metabolite from 1600 mL of urine on day 10 was determined in embryonal rhabdomyosarcoma patients treated with ifosfamide; assay type: ADME, tissue-based; conditions: human, in vivo; how it was run: as §1
[13] = Quantity of the metabolite found in the urine of the embryonal rhabdomyosarcoma patients treated with ifosfamide from 1200 mL of urine tested on day 7; assay type: ADME; conditions: human; how it was run: as §1
[14] = Quantity of the metabolite found in the urine of the embryonal rhabdomyosarcoma patients treated with ifosfamide from 1300 mL of urine tested on day 8; assay type: ADME, tissue-based; conditions: human; how it was run: as §1
[15] = Portion of holoxan excreted in the form of the metabolite from 2310 mL of urine on day 4 was determined in embryonal rhabdomyosarcoma patients treated with ifosfamide; assay type: ADME, tissue-based; conditions: human, in vivo; how it was run: as §1
[16] = Portion of holoxan excreted in the form of the metabolite from 1300 mL of urine on day 8 was determined in embryonal rhabdomyosarcoma patients treated with ifosfamide; assay type: ADME; conditions: human, in vivo; how it was run: as §1
[17] = Portion of holoxan excreted in the form of the metabolite from 1500 mL of urine on day 9 was determined in embryonal rhabdomyosarcoma patients treated with ifosfamide; assay type: ADME, tissue-based; conditions: human, in vivo; how it was run: as §1
[18] = Portion of holoxan excreted in the form of the metabolite from 1200 mL of urine on day 7 was determined in embryonal rhabdomyosarcoma patients treated with ifosfamide; assay type: ADME; conditions: human, in vivo; how it was run: as §1
[19] = Percent ratio of the enantiomeric form (+)R extracted from the urine of alveolar rhabdomyosarcoma patients was determined; assay type: ADME, tissue-based; conditions: human
How it was run: (§2)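 Patients were dosed with ifosfamide at 2 g per day for 10 days. Solids were centrifuged out of the urine. The supernatant was extracted with chloroform and with ethyl acetate before the enantiomeric composition was determined, because signals of parent drug and metabolite overlapped in crude concentrated urine.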

[20] = Percent ratio of the enantiomeric form (+)R extracted from the urine of embryonal rhabdomyosarcoma patients was determined; assay type: ADME; conditions: human; how it was run: as §2
[21] = Percent ratio of the enantiomeric form (-)S extracted from the urine of embryonal rhabdomyosarcoma patients was determined; assay type: ADME, tissue-based; conditions: human; how it was run: as §2
[22] = Percent ratio of the enantiomeric form (-)S extracted from the urine of alveolar rhabdomyosarcoma patients was determined; assay type: ADME, tissue-based; conditions: human; how it was run: as §2

Row | Structure (SMILES) | Activity [1] | Activity [2] | Excretion [3] [%] | Excretion [4] [%] | Quantity [5] [mg] | Quantity [6] [mg] | Quantity [7] [mg] | Quantity [8] [mg] | Excretion [9] [%] | Quantity [10] [mg] | Quantity [11] [mg] | Excretion [12] [%] | Quantity [13] [mg] | Quantity [14] [mg] | Excretion [15] [%] | Excretion [16] [%] | Excretion [17] [%] | Excretion [18] [%] | Extraction [19] [%] | Extraction [20] [%] | further results
1 | O=CCCOP(=O)(NCCCl)NCCCl | Not found | Active | – | – | – | – | – | – | – | – | – | – | – | – | – | – | – | – | – | – | –
2 | O=C(O)CCOP(=O)(NCCCl)NCCCl | – | – | 40.2 | 39.8 | 70 | 130 | 70 | 186 | 91.5 | 62 | 348 | 61 | 312 | 56 | 65.5 | 61.7 | 100 | 74 | – | – | –
3 | O=P1(NCCCl)NCCCO1 (stereo not drawn) | – | – | 40.2 | 39.8 | 258 | 320 | 198 | 310 | 91.5 | 432 | 434 | 61 | 348 | 338 | 65.5 | 61.7 | 100 | 74 | 72 | 45 | Extraction [21]: 55%; Extraction [22]: 28%
4 | NP1(=O)OCCCN1CCCl (stereo not drawn) | – | – | 40.2 | 39.8 | 95 | 160 | 64 | 231 | 91.5 | 163 | 243 | 61 | 180 | 130 | 65.5 | 61.7 | 100 | 74 | 13 | 27 | Extraction [21]: 73%; Extraction [22]: 87%
5 | O=C1CCOP(=O)(NCCCl)N1CCCl (stereo not drawn) [4-KETOIFOSFAMIDE] | – | – | 40.2 | 39.8 | 81 | 66 | 44 | 24 | 91.5 | 34 | 136 | 61 | 84 | 78 | 65.5 | 61.7 | 100 | 74 | – | – | –
6 | O=P1(NCCCl)OCCC(O)N1CCCl (stereo not drawn) [ALDOIFOSFAMIDE] | Not found | Active | – | – | – | – | – | – | – | – | – | – | – | – | – | – | – | – | – | – | –
7 | O=P1(NCCCl)OCCCN1CCCl (stereo not drawn) [IFOSFAMIDE] | – | – | 40.2 | 39.8 | 200 | 421 | 348 | 1100 | 91.5 | 442 | 500 | 61 | 432 | 494 | 65.5 | 61.7 | 100 | 74 | 57 | 55 | Extraction [21]: 45%; Extraction [22]: 43%
8 | O=P(O)(NCCCl)NCCCl [PALIFOSFAMIDE] | Not found | Active | – | – | – | – | – | – | – | – | – | – | – | – | – | – | – | – | – | – | –
